# Results: ChEMBL document CHEMBL1821649, “Synthesis, characterization of some benzazoles bearing pyridine moiety: search for novel anticancer agents” (2011)
# Tests used:
# Type in all cases: functional
# SK-MEL-2 = assay: Antitumor activity against human SK-MEL-2 cells after 48 hrs by SRB assay; conditions: SK-MEL-2, 48 h
# How it was run: (§1)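 NCI-60 human tumour cell panel run under the National Cancer Institute Drug Evaluation Branch protocol. Compounds passing a single-dose prescreen were retested on all lines at five 10-fold dilutions. Growth was expressed as percent growth of treated cells. Response parameters were GI50 (molar concentration giving 50% growth inhibition), TGI (total growth inhibition) and LC50 (median lethal concentration).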
# SNB-75 = assay: Antitumor activity against human SNB75 cells after 48 hrs by SRB assay; conditions: SNB-75, 48 h; how it was run: as §1
# NCI-H226 = assay: Antitumor activity against human NCI-H226 cells after 48 hrs by SRB assay; conditions: NCI-H226, 48 h; for CC50: read-out: LC50 (the source's name); how it was run: as §1
# SN12C = assay: Antitumor activity against human SN12C cells after 48 hrs by SRB assay; conditions: for CC50: read-out: LC50 (the source's name); how it was run: as §1
# NCI-H23 = assay: Antitumor activity against human NCI-H23 cells after 48 hrs by SRB assay; conditions: NCI-H23, 48 h; how it was run: as §1
# IGROV-1 = assay: Antitumor activity against human IGROV1 cells after 48 hrs by SRB assay; conditions: IGROV-1, 48 h; how it was run: as §1
# HOP-92 = assay: Antitumor activity against human HOP92 cells after 48 hrs by SRB assay; conditions: HOP-92, 48 h; how it was run: as §1
# DU-145 = assay: Antitumor activity against human DU145 cells after 48 hrs by SRB assay; conditions: DU-145, 48 h; for CC50: read-out: LC50 (the source's name); how it was run: as §1
# CCRF-CEM = assay: Antitumor activity against human CCRF-CEM cells after 48 hrs by SRB assay; how it was run: as §1
# HOP-62 = assay: Antitumor activity against human HOP62 cells after 48 hrs by SRB assay; conditions: HOP-62, 48 h; for CC50: read-out: LC50 (the source's name); how it was run: as §1
# BT-549 = assay: Antitumor activity against human BT549 cells after 48 hrs by SRB assay; conditions: BT-549, 48 h; for CC50: read-out: LC50 (the source's name); how it was run: as §1
# HCC 2998 = assay: Antitumor activity against human HCC2998 cells after 48 hrs by SRB assay; conditions: HCC 2998, 48 h; for CC50: read-out: LC50 (the source's name); how it was run: as §1
# NCI/ADR-RES = assay: Antitumor activity against human NCI/ADR-RES cells after 48 hrs by SRB assay; conditions: for CC50: read-out: LC50 (the source's name); how it was run: as §1
# T47D = assay: Antitumor activity against human T47D cells after 48 hrs by SRB assay; conditions: for CC50: read-out: LC50 (the source's name)
# How it was run: (§2)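 NCI-60 human cancer cell line panel run under the NCI Drug Evaluation Branch protocol. Compounds were first screened at a single dose. Those meeting preset inhibition thresholds were retested at five 10-fold dilutions. Output was percent growth of treated cells, given as % growth inhibition. GI50, TGI and LC50 values were derived from the five-dose data.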
# CAKI-1 = assay: Antitumor activity against human Caki1 cells after 48 hrs by SRB assay; conditions: CAKI-1, 48 h; for CC50: read-out: LC50 (the source's name); how it was run: as §1
# SR = assay: Antitumor activity against human SR cells after 48 hrs by SRB assay; how it was run: as §1
# RXF 393 = assay: Antitumor activity against human RXF393 cells after 48 hrs by SRB assay; conditions: RXF 393, 48 h; for CC50: read-out: LC50 (the source's name); how it was run: as §1
# NCI-H460 = assay: Antitumor activity against human NCI-H460 cells after 48 hrs by SRB assay; conditions: NCI-H460, 48 h; how it was run: as §1
# EKVX = assay: Antitumor activity against human EKVX cells after 48 hrs by SRB assay; conditions: for CC50: read-out: LC50 (the source's name); how it was run: as §1
# [1] = Antitumor activity against human […] cells after 48 hrs by SRB assay; conditions: for CC50: read-out: LC50 (the source's name); how it was run: as §1
# MDA-MB-435 = assay: Antitumor activity against human MDA-MB-435 cells after 48 hrs by SRB assay; conditions: MDA-MB-435, 48 h; how it was run: as §1
# UACC-62 = assay: Antitumor activity against human UACC62 cells after 48 hrs by SRB assay; conditions: UACC-62, 48 h; how it was run: as §2
# [2] = Antitumor activity against human Hs 578T cells after 48 hrs by SRB assay; conditions: for CC50: read-out: LC50 (the source's name); how it was run: as §1
# HT-29 = assay: Antitumor activity against human HT-29 cells after 48 hrs by SRB assay; conditions: HT-29, 48 h; for CC50: read-out: LC50 (the source's name); how it was run: as §1
# MCF7 = assay: Antitumor activity against human MCF7 cells after 48 hrs by SRB assay; conditions: MCF7, 48 h; for CC50: read-out: LC50 (the source's name); how it was run: as §1
# PC-3 = assay: Antitumor activity against human PC3 cells after 48 hrs by SRB assay; conditions: PC-3, 48 h; how it was run: as §1
smiles,measurement,setting,value
Cc1cc2nc(-c3c(N)ncc(C#N)c3-c3ccc(Cl)cc3)[nH]c2cc1C,GI50,SK-MEL-2,20.4 µM
same,LC50 (median lethal concentration),SK-MEL-2,> 100 µM
same,TGI,SK-MEL-2,> 100 µM
same,GI50,SNB-75,12.9 µM
same,LC50,SNB-75,81.3 µM
same,TGI,SNB-75,32.4 µM
same,GI50,NCI-H226,15 µM
same,TGI,NCI-H226,46.3 µM
same,CC50,NCI-H226,100 µM
same,GI50,SN12C,31 µM
same,TGI,SN12C,> 100 µM
same,CC50,SN12C,> 100 µM
same,GI50,NCI-H23,8.1 µM
same,LC50,NCI-H23,99.7 µM
same,TGI,NCI-H23,30.7 µM
same,GI50,IGROV-1,18.7 µM
same,LC50,IGROV-1,> 100 µM
same,TGI,IGROV-1,> 100 µM
same,GI50,HOP-92,0.275 µM
same,LC50,HOP-92,44.2 µM
same,TGI,HOP-92,5.23 µM
same,GI50,DU-145,5.68 µM
same,TGI,DU-145,27.1 µM
same,CC50,DU-145,93.1 µM
same,GI50,CCRF-CEM,24.6 µM
same,LC50,CCRF-CEM,> 100 µM
same,TGI,CCRF-CEM,> 100 µM
same,GI50,HOP-62,6.36 µM
same,TGI,HOP-62,21.7 µM
same,CC50,HOP-62,55.9 µM
same,GI50,BT-549,37.6 µM
same,TGI,BT-549,> 100 µM
same,CC50,BT-549,> 100 µM
same,GI50,HCC 2998,20.9 µM
same,TGI,HCC 2998,> 100 µM
same,CC50,HCC 2998,> 100 µM
same,GI50,NCI/ADR-RES,15.7 µM
same,TGI,NCI/ADR-RES,> 100 µM
same,CC50,NCI/ADR-RES,> 100 µM
same,GI50,T47D,4.63 µM
same,TGI,T47D,> 100 µM
same,CC50,T47D,> 100 µM
same,GI50,CAKI-1,12.1 µM
same,TGI,CAKI-1,> 100 µM
same,CC50,CAKI-1,> 100 µM
same,GI50,SR,28.7 µM
same,LC50 (median lethal concentration),SR,> 100 µM
same,TGI,SR,> 100 µM
same,GI50,RXF 393,3.18 µM
same,TGI,RXF 393,13.7 µM
same,CC50,RXF 393,42.6 µM
same,GI50,NCI-H460,3.04 µM
same,LC50 (median lethal concentration),NCI-H460,> 100 µM
same,TGI,NCI-H460,> 100 µM
same,GI50,EKVX,14.4 µM
same,TGI,EKVX,76.7 µM
same,CC50,EKVX,> 100 µM
same,GI50,[1],19.8 µM
same,TGI,[1],84.2 µM
same,CC50,[1],> 100 µM
same,GI50,MDA-MB-435,2.62 µM
same,LC50 (median lethal concentration),MDA-MB-435,> 100 µM
same,TGI,MDA-MB-435,> 100 µM
same,GI50,UACC-62,11 µM
same,LC50,UACC-62,> 100 µM
same,TGI,UACC-62,53.2 µM
same,GI50,[2],12 µM
same,TGI,[2],> 100 µM
same,CC50,[2],> 100 µM
same,GI50,HT-29,6.06 µM
same,TGI,HT-29,> 100 µM
same,CC50,HT-29,> 100 µM
same,GI50,MCF7,9.34 µM
same,TGI,MCF7,> 100 µM
same,CC50,MCF7,> 100 µM
COc1ccc(-c2c(C#N)cnc(N)c2-c2nc3cc(C)c(C)cc3[nH]2)cc1,GI50,SK-MEL-2,10.8 µM
same,LC50 (median lethal concentration),SK-MEL-2,> 100 µM
same,TGI,SK-MEL-2,98 µM
same,GI50,SNB-75,2.36 µM
same,LC50,SNB-75,32.4 µM
same,TGI,SNB-75,8.19 µM
same,GI50,NCI-H226,16.4 µM
same,TGI,NCI-H226,> 100 µM
same,CC50,NCI-H226,> 100 µM
same,GI50,SN12C,25.4 µM
same,TGI,SN12C,> 100 µM
same,CC50,SN12C,> 100 µM
same,GI50,NCI-H23,5.37 µM
same,LC50,NCI-H23,> 100 µM
same,TGI,NCI-H23,33.3 µM
same,GI50,IGROV-1,16 µM
same,LC50,IGROV-1,> 100 µM
same,TGI,IGROV-1,> 100 µM
same,GI50,HOP-92,2.65 µM
same,LC50,HOP-92,> 100 µM
same,TGI,HOP-92,16.3 µM
same,GI50,PC-3,8.86 µM
same,GI50,DU-145,6.92 µM
same,TGI,DU-145,23.8 µM
same,CC50,DU-145,61.8 µM
same,GI50,CCRF-CEM,25.6 µM
same,LC50,CCRF-CEM,> 100 µM
same,TGI,CCRF-CEM,> 100 µM
same,GI50,HOP-62,3.65 µM
same,TGI,HOP-62,14.4 µM
same,CC50,HOP-62,45.2 µM
same,GI50,BT-549,30.6 µM
same,TGI,BT-549,> 100 µM
same,CC50,BT-549,> 100 µM
same,GI50,HCC 2998,11 µM
same,TGI,HCC 2998,> 100 µM
same,CC50,HCC 2998,> 100 µM
same,GI50,NCI/ADR-RES,6.84 µM
same,TGI,NCI/ADR-RES,> 100 µM
same,CC50,NCI/ADR-RES,> 100 µM
same,GI50,T47D,15.4 µM
same,TGI,T47D,> 100 µM
same,CC50,T47D,> 100 µM
same,GI50,CAKI-1,14.6 µM
same,TGI,CAKI-1,> 100 µM
same,CC50,CAKI-1,> 100 µM
same,GI50,SR,5.64 µM
same,LC50 (median lethal concentration),SR,> 100 µM
same,TGI,SR,> 100 µM
same,GI50,RXF 393,6.68 µM
same,TGI,RXF 393,20.4 µM
same,CC50,RXF 393,54.1 µM
same,GI50,NCI-H460,18.1 µM
same,LC50 (median lethal concentration),NCI-H460,> 100 µM
same,TGI,NCI-H460,> 100 µM
same,GI50,EKVX,15.8 µM
same,TGI,EKVX,> 100 µM
same,CC50,EKVX,> 100 µM
same,GI50,[1],9.8 µM
same,TGI,[1],65.7 µM
same,CC50,[1],> 100 µM
same,GI50,MDA-MB-435,1.95 µM
same,LC50 (median lethal concentration),MDA-MB-435,100 µM
same,TGI,MDA-MB-435,5.39 µM
same,GI50,UACC-62,72.2 µM
same,LC50,UACC-62,> 100 µM
same,TGI,UACC-62,> 100 µM
same,GI50,[2],5.87 µM
same,TGI,[2],> 100 µM
same,CC50,[2],> 100 µM
same,GI50,HT-29,4.79 µM
same,TGI,HT-29,> 100 µM
same,CC50,HT-29,> 100 µM
same,GI50,MCF7,6.34 µM
same,TGI,MCF7,> 100 µM
same,CC50,MCF7,> 100 µM
